Measurements published in ChEMBL document CHEMBL2434928, “New derivatives of salicylamides: Preparation and antimicrobial activity against various bacterial species” (2013).
Converted amounts (≈) assume the structure as drawn.

What was measured:
Assay type in all cases: functional
Pasteurella multocida = test: Antimicrobial activity against Pasteurella multocida clinical isolate after 24 hrs by broth microdilution method
Summary of the method: (§1)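 Broth microdilution MIC in Mueller–Hinton broth, per modified NCCLS guidelines. Strains were grown on nutrient agar with 5% ovine blood. Colonies were suspended in PBS (pH 7.2–7.3), adjusted to 0.5 McFarland, then diluted 1:20 in MH broth. Compounds were in DMSO, ≤2.5% final. Drug-free, sterility and DMSO controls were included.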

Staphylococcus aureus [1] = test: Antimicrobial activity against methicillin-resistant Staphylococcus aureus 3202 after 24 hrs by broth microdilution method; details: Staphylococcus aureus, 3202, 24 h
Summary of the method: (§2)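 Colonies grown on nutrient agar with 5% ovine blood were suspended in PBS (pH 7.2–7.3), adjusted to 0.5 McFarland, and diluted 1:20 in Mueller–Hinton broth. Compounds were dissolved in DMSO (final ≤2.5%) and tested by NCCLS-modified broth microdilution with drug-free, sterility and broth+DMSO controls.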

Staphylococcus aureus [2] = test: Antimicrobial activity against methicillin-resistant Staphylococcus aureus 630 after 24 hrs by broth microdilution method; details: Staphylococcus aureus, 630, 24 h; summary of the method: as §2
Clostridium perfringens = test: Antimicrobial activity against Clostridium perfringens CNCTC 5770 after 24 hrs by broth microdilution method; details: CNCTC 5770, 24 h
Summary of the method: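 Colonies grown on blood agar (nutrient agar, 5% ovine blood) were suspended in PBS pH 7.2–7.3, set to 0.5 McFarland, and diluted 1:20 in MH broth for the final inoculum. Compounds were in DMSO (≤2.5% final), tested by NCCLS-modified microdilution with drug-free, sterility and DMSO controls.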

Bacillus cereus = test: Antimicrobial activity against Bacillus cereus ATCC 14579 after 24 hrs by broth microdilution method; details: ATCC 14579, 24 h; summary of the method: as §1
Staphylococcus aureus [3] = test: Antimicrobial activity against Staphylococcus aureus ATCC 29213 after 24 hrs by broth microdilution method; details: ATCC 29213, 24 h; summary of the method: as §1
Staphylococcus aureus [4] = test: Antimicrobial activity against methicillin-resistant Staphylococcus aureus 63718 after 24 hrs by broth microdilution method; details: Staphylococcus aureus, 63718, 24 h; summary of the method: as §2
Mycobacterium marinum = test: Antimycobacterial activity against Mycobacterium marinum CAMP 5644 after 21 days; details: CAMP 5644, 504 h
Summary of the method: (§3)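 MIC by broth microdilution in Middlebrook 7H9 with ADC enrichment. Compounds were dissolved in DMSO. Inoculum: colonies in sterile water adjusted to 0.5 McFarland, then diluted 1:1000 in sterile water. Drug-free, sterility and medium+DMSO controls were included. Wells were read visually after static incubation in the dark.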

[5] = system: Mycolicibacterium smegmatis; test: Antimycobacterial activity against Mycobacterium smegmatis ATCC 700084 after 3 days; details: ATCC 700084, 72 h
Summary of the method: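 Middlebrook 7H9 plus ADC broth microdilution MIC, with compounds in DMSO. Colonies were suspended in sterile water to 0.5 McFarland, then diluted 1:1000 in sterile water. Drug-free, sterility and DMSO controls were included. The visual read followed 3 days of static aerobic incubation at 37 °C in darkness.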

Mycobacterium kansasii = test: Antimycobacterial activity against Mycobacterium kansasii DSM 44162 after 7 days; details: DSM 44162, 168 h; summary of the method: as §3

Structure (SMILES) | MIC (Pasteurella multocida) [µM] | MIC (Staphylococcus aureus [1]) [µM] | MIC (Staphylococcus aureus [2]) [µM] | MIC (Clostridium perfringens) [µM] | MIC (Bacillus cereus) [µM] | MIC (Staphylococcus aureus [3]) [µM] | MIC (Staphylococcus aureus [4]) [µM] | MIC (Mycobacterium marinum) [µM] | MIC [5] [µM] | MIC (Mycobacterium kansasii) [µM]
O=C(Nc1ccc(Cl)c(Cl)c1)c1cc(Cl)ccc1O | 0.19 (≈ 0.0601 µg/mL) | 0.77 (≈ 0.244 µg/mL) | 0.77 (≈ 0.244 µg/mL) | 0.03 (≈ 0.0095 µg/mL) | 0.09 (≈ 0.0285 µg/mL) | 0.79 (≈ 0.25 µg/mL) | 0.77 (≈ 0.244 µg/mL) | – | – | –
O=C(Nc1ccccc1)c1cc(Cl)ccc1O | 1.01 (≈ 0.25 µg/mL) | 16.1 (≈ 4 µg/mL) | 16.1 (≈ 4 µg/mL) | > 1030 | 32.3 (≈ 8 µg/mL) | 16.1 (≈ 4 µg/mL) | 32.3 (≈ 8 µg/mL) | 64.6 (≈ 16 µg/mL) | 64.6 (≈ 16 µg/mL) | 16.1 (≈ 4 µg/mL)
O=C(Nc1ccc(Cl)c(Cl)c1)c1ccc(Cl)cc1O | 0.2 (≈ 0.0633 µg/mL) | 0.05 (≈ 0.0158 µg/mL) | 0.03 (≈ 0.0095 µg/mL) | 0.2 (≈ 0.0633 µg/mL) | ≤ 0.03 | 0.03 (≈ 0.0095 µg/mL) | 0.05 (≈ 0.0158 µg/mL) | 3.16 (≈ 1 µg/mL) | 12.6 (≈ 4 µg/mL) | 3.16 (≈ 1 µg/mL)
O=C(Nc1ccc([N+](=O)[O-])cc1)c1cc(Cl)ccc1O | 0.03 (≈ 0.00878 µg/mL) | 1.71 (≈ 0.5 µg/mL) | 0.85 (≈ 0.249 µg/mL) | 1.71 (≈ 0.5 µg/mL) | 0.85 (≈ 0.249 µg/mL) | 0.85 (≈ 0.249 µg/mL) | 1.71 (≈ 0.5 µg/mL) | 3.42 (≈ 1 µg/mL) | 13.7 (≈ 4 µg/mL) | ≤ 0.43
O=C(Nc1ccc(Cl)cc1)c1cc(Cl)ccc1O | 3.54 (≈ 0.999 µg/mL) | 56.7 (≈ 16 µg/mL) | 28.4 (≈ 8 µg/mL) | 14.2 (≈ 4 µg/mL) | 14.2 (≈ 4 µg/mL) | 28.4 (≈ 8 µg/mL) | 56.7 (≈ 16 µg/mL) | 7.08 (≈ 2 µg/mL) | 28.4 (≈ 8 µg/mL) | 7.08 (≈ 2 µg/mL)
O=C(Nc1ccc(Br)cc1)c1cc(Cl)ccc1O | 0.19 (≈ 0.062 µg/mL) | 0.76 (≈ 0.248 µg/mL) | 0.76 (≈ 0.248 µg/mL) | 3.06 (≈ 0.999 µg/mL) | 0.38 (≈ 0.124 µg/mL) | 0.76 (≈ 0.248 µg/mL) | 0.76 (≈ 0.248 µg/mL) | 12.2 (≈ 4 µg/mL) | 24.5 (≈ 8 µg/mL) | 6.12 (≈ 2 µg/mL)
O=C(Nc1ccc(C(F)(F)F)cc1)c1cc(Cl)ccc1O | 0.2 (≈ 0.0631 µg/mL) | 0.2 (≈ 0.0631 µg/mL) | 0.2 (≈ 0.0631 µg/mL) | 1.58 (≈ 0.499 µg/mL) | 0.1 (≈ 0.0316 µg/mL) | 0.03 (≈ 0.00947 µg/mL) | 0.1 (≈ 0.0316 µg/mL) | ≤ 0.4 | 12.7 (≈ 4 µg/mL) | 1.58 (≈ 0.499 µg/mL)
COc1ccc(NC(=O)c2cc(Cl)ccc2O)cc1 | 28.8 (≈ 8 µg/mL) | > 921 | > 921 | > 921 | > 921 | > 921 | > 921 | – | – | –
COc1ccc(NC(=O)[C@@H](NC(=O)c2cc(Cl)ccc2O)C(C)C)cc1 | > 679 | > 679 | > 679 | > 679 | > 679 | > 679 | > 679 | – | – | –
Cc1ccc(NC(=O)[C@H](C)NC(=O)c2cc(Cl)ccc2O)cc1 | > 769 | > 769 | > 769 | > 769 | > 769 | > 769 | > 769 | – | – | –
CC(C)[C@H](NC(=O)c1cc(Cl)ccc1O)C(=O)Nc1ccc(C(F)(F)F)cc1 | > 617 | 4.82 (≈ 2 µg/mL) | 4.82 (≈ 2 µg/mL) | 4.82 (≈ 2 µg/mL) | 2.41 (≈ 1 µg/mL) | 4.82 (≈ 2 µg/mL) | 9.64 (≈ 4 µg/mL) | 77.1 (≈ 32 µg/mL) | 77.1 (≈ 32 µg/mL) | 38.6 (≈ 16 µg/mL)
CC(C)[C@H](NC(=O)c1ccc(Cl)cc1O)C(=O)Nc1ccc(Br)cc1 | > 601 | 9.39 (≈ 4 µg/mL) | 9.39 (≈ 4 µg/mL) | 9.39 (≈ 4 µg/mL) | 2.34 (≈ 0.996 µg/mL) | 9.39 (≈ 4 µg/mL) | 18.8 (≈ 8 µg/mL) | 150 (≈ 63.9 µg/mL) | 150 (≈ 63.9 µg/mL) | 75.2 (≈ 32 µg/mL)
CC(C)[C@H](NC(=O)c1ccc(Cl)cc1O)C(=O)Nc1ccc(Cl)c(Cl)c1 | > 615 | 2.4 (≈ 0.998 µg/mL) | 2.4 (≈ 0.998 µg/mL) | 38.5 (≈ 16 µg/mL) | 1.2 (≈ 0.499 µg/mL) | 2.4 (≈ 0.998 µg/mL) | 4.81 (≈ 2 µg/mL) | 77 (≈ 32 µg/mL) | 77 (≈ 32 µg/mL) | 77 (≈ 32 µg/mL)
